This is an account of results in the array DNA melting data of Ke et al. (doi:10.1101/2024.01.08.574731).

Series [1] in a line: folding enthalpy; higher = less favourable; fluorescence melt of hairpins on a sequencing array, two-state fit. As to conditions: sodium 0.088 M. In a few lines: (§1)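 Melting temperature and folding enthalpy were derived from bootstrapped two-state fits. The fitted temperatures were raised by 9.35 °C to agree with UV melts, and four replicates were combined by inverse variance. The underlying data were Cy3 fluorescence images of library hairpins, with annealed Cy3 and quencher oligos, on a sequenced MiSeq flow cell in 50 mM Na-HEPES pH 8.0, 25 mM NaCl, taken in 2.5 °C steps up to 60 °C, normalised to pre-quench Cy3 and to control constructs.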

A short description of series [2]: melting temperature; fluorescence melt of hairpins on a sequencing array, two-state fit, raised by 9.35 °C to match UV melts. As to conditions: sodium 0.088 M. In short, it runs like this:
as §1

As for GTCTGCGAAAGCAATGAC ((((((....)))..))), the folding enthalpy in series [1] is -16.8 kcal/mol. Besides, in series [2], the Tm is 39.3 °C.
For GTCTGCGAAAGCACGGAC ((((((....)))..))), the folding enthalpy in series [1] is -15.2 kcal/mol. For the same sequence, in series [2], the Tm came out at 38.9 °C.
The corresponding values for GTCTGCGGAAACGTGGAC (((..((....))..))) are -32.4 kcal/mol and 47.5 °C.
As to GTCTGCTCGAAAGAGGAC (((..(((....)))))), the folding enthalpy in series [1] is -18.1 kcal/mol. In series [2], the Tm amounted to 31.3 °C.
The corresponding values for GTCTGGAAACAGAC (((((....))))) are -27.8 kcal/mol and 52.4 °C.
As to GTCTGGCGAAAGCCCGAC (((.(((....))).))), the folding enthalpy in series [1] is -25.7 kcal/mol. In series [2], the Tm stood at 52.2 °C.
The corresponding values for GTCTGGGGAAACCTGGAC (((..((....))..))) are -23.9 kcal/mol and 41 °C.
The corresponding values for GTCTGTCGAAAGACGGAC (((.(((....))).))) are -36.6 kcal/mol and 63.2 °C.
As to GTCTGTCGAAAGACTGAC (((.(((....))).))), the folding enthalpy in series [1] is -39.4 kcal/mol. For the same sequence, the Tm in series [2] turned out to be 54.4 °C.
Consider GTCTTACCGAAAGGTGAC (((..(((....)))))), for which, in series [1], the folding enthalpy is -13.9 kcal/mol. For the same sequence, the Tm in series [2] amounted to 35.7 °C.
The corresponding values for GTCTTACGAAAGTAGAC (((.(((....)))))) are -23.8 kcal/mol and 43.4 °C.
In the case of GTCTTAGCGAAAGCTGAC (((..(((....)))))), the folding enthalpy in series [1] was -14.9 kcal/mol. In addition, in series [2], the Tm was 39 °C.
The matching figures for GTCTTAGGAAACTAGGAC (((.(((....))).))): -33.8 kcal/mol and 38.4 °C.
On to GTCTTCCGAAAGGAGGAC (((.(((....))).))), for which the folding enthalpy in series [1] is -38.2 kcal/mol. The Tm in series [2] came to 54.5 °C.
The matching figures for GTCTTCGAAAGAAAGGAC ((((((....)))..))): -10.7 kcal/mol and 26.7 °C.
The matching figures for GTCTTCGAAAGAAGGGAC ((((((....)))..))): -14.1 kcal/mol and 32.9 °C.
The corresponding values for GTCTTCGAAAGAATTGAC ((((((....)))..))) are -10.7 kcal/mol and 26.2 °C.
Turning to GTCTTCGGAAACGAAGGC (.(((((....))))).), in series [1], the folding enthalpy is -32.9 kcal/mol. Also, the Tm in series [2] worked out at 53.8 °C.
For the sequence GTCTTTACGAAAGTAGAC (((..(((....)))))), in series [1], the folding enthalpy was -17.4 kcal/mol. Also, the Tm in series [2] was determined as 31.8 °C.
The corresponding values for GTCTTTCGAAAGAAGGAC (((.(((....))).))) are -31.5 kcal/mol and 47.4 °C.
The matching figures for GTCTTTCGAAAGAATGAC (((.(((....))).))): -36.6 kcal/mol and 45.2 °C.
The matching figures for GTCTTTGAAAAAAGAC ((((((....)))))): -31.1 kcal/mol and 48 °C.
As to GTCTTTGGAAACAAAGAC (((((((....))))))), in series [1], the folding enthalpy was -42.3 kcal/mol. Moreover, the Tm in series [2] turned out to be 56.5 °C.
The corresponding values for GTCTTTGGAAACAAGGAC (((.(((....))).))) are -31.1 kcal/mol and 41.5 °C.
The corresponding values for GTCTTTGGAAACAGAGAC ((((.((....)).)))) are -26 kcal/mol and 37.3 °C.
For GTCTTTTCGAAAGAAGAC (((..(((....)))))), the folding enthalpy in series [1] is -18.7 kcal/mol. Besides, the Tm in series [2] was 31.6 °C.
The matching figures for GTGAAAGCGAAAGCTCAC (((..(((....)))))): -23.9 kcal/mol and 47.6 °C.
The matching figures for GTGAACCGAAAGGTCAC (((.(((....)))))): -27.2 kcal/mol and 54.9 °C.
For the sequence GTGAACGAAAGTTCGCAC ((((((....)))..))), the folding enthalpy in series [1] was -16.4 kcal/mol. Besides, the Tm in series [2] was 51.3 °C.
The corresponding values for GTGAACGGAAACGTCCAC (((.(((....))).))) are -31.9 kcal/mol and 45.1 °C.
Consider GTGAAGCGAAAGCTCAC (((.(((....)))))), for which the folding enthalpy in series [1] was -26.2 kcal/mol. Besides, in series [2], the Tm is 56 °C.
As for GTGAAGGGAAACCTTCGC (.(((((....))))).), in series [1], the folding enthalpy is -25.8 kcal/mol. For the same sequence, in series [2], the Tm is 50.2 °C.
The corresponding values for GTGAATGCGAAAGCACAC (((..(((....)))))) are -14.7 kcal/mol and 40.7 °C.
The corresponding values for GTGAATGGAAACATTCAC (((((((....))))))) are -45.6 kcal/mol and 56.9 °C.
The corresponding values for GTGAATGGAAACATTTGC (..((((....))))..) are -15.5 kcal/mol and 31.4 °C.
As to GTGAATGGAAACGTTCAC (((((.(....).))))), the folding enthalpy in series [1] is -39.7 kcal/mol. The Tm in series [2] was 47.1 °C.
The matching figures for GTGACAGGAAACTATCAC ((((.((....)).)))): -19.4 kcal/mol and 33.2 °C.
The matching figures for GTGACAGGAAACTGTTGC (..((((....))))..): -20.8 kcal/mol and 37.3 °C.
Take GTGACCGAAAGGTACAC ((((((....))).))): the folding enthalpy in series [1] was -19.4 kcal/mol. In addition, in series [2], the Tm was found to be 49.9 °C.
Consider GTGACCGAAAGGTCCCAC ((((((....)))..))), for which the folding enthalpy in series [1] is -8.57 kcal/mol. Moreover, in series [2], the Tm turned out to be 35.9 °C.
GTGACCGAAAGGTGCCAC ((((((....)))..))): the folding enthalpy in series [1] is -12.1 kcal/mol. Moreover, the Tm in series [2] amounted to 30.2 °C.
The corresponding values for GTGACGCCGAAAGGCCAC (((..(((....)))))) are -11.8 kcal/mol and 45.2 °C.
The matching figures for GTGACGGGAAACCGCCAC (((.(((....))).))): -42.1 kcal/mol and 52.2 °C.
The corresponding values for GTGACGGGAAACCGTTGC (..((((....))))..) are -17.6 kcal/mol and 45.4 °C.
In the case of GTGACTGGAAACGGTTAC ((.((.(....).)).)), the folding enthalpy in series [1] was -8.77 kcal/mol. Further, the Tm in series [2] was determined as 36.9 °C.
The matching figures for GTGAGACCGAAAGGTCAC (((..(((....)))))): -16.1 kcal/mol and 50.4 °C.
The corresponding values for GTGAGAGGAAACTCTCAC (((((((....))))))) are -41.8 kcal/mol and 61.7 °C.
The matching figures for GTGAGAGGAAACTCTTAC ((.((((....)))).)): -30.9 kcal/mol and 38.2 °C.
On to GTGAGCCGAAAGGCCAC (((.(((....)))))), for which the folding enthalpy in series [1] was -18.7 kcal/mol. Further, in series [2], the Tm is 64.7 °C.
Turning to GTGAGCCGAAAGGCCCAC (((.(((....))).))), in series [1], the folding enthalpy was -23.3 kcal/mol. The Tm in series [2] was found to be 55.3 °C.
The matching figures for GTGAGCGAAAGCTATCAC ((((((....)))..))): -18.3 kcal/mol and 37.6 °C.
The corresponding values for GTGAGCGAAAGCTCTCAC ((((((....)))..))) are -10 kcal/mol and 40.6 °C.
The corresponding values for GTGAGCGAAAGCTGTCAC ((((((....)))..))) are -14.3 kcal/mol and 40.2 °C.
Turning to GTGAGCGAAAGCTTACAC ((((((....)))..))), the folding enthalpy in series [1] was -14 kcal/mol. For the same sequence, in series [2], the Tm amounted to 49 °C.
The matching figures for GTGAGCGGAAACGCCCAC (((.(((....))).))): -23.7 kcal/mol and 51.1 °C.
The corresponding values for GTGAGCGGAAACGCTTGC (..((((....))))..) are -16.2 kcal/mol and 43.8 °C.
The corresponding values for GTGAGGACGAAAGTCCAC (((..(((....)))))) are -13.9 kcal/mol and 47.9 °C.
Consider GTGAGGCGAAAGCCACAC (((.(((....))).))), for which the folding enthalpy in series [1] was -26.5 kcal/mol. Besides, the Tm in series [2] worked out at 59.6 °C.
With GTGAGGGCGAAAGCCCAC (((..(((....)))))), the folding enthalpy in series [1] is -11.6 kcal/mol. Moreover, the Tm in series [2] came out at 46.5 °C.
The matching figures for GTGAGGGGAAACTCTCGC (.(((.(....).))).): -24.9 kcal/mol and 37.2 °C.
The matching figures for GTGAGTCGAAAGACCAC (((.(((....)))))): -33.7 kcal/mol and 53 °C.
As for GTGAGTGCGAAAGCACAC (((..(((....)))))), the folding enthalpy in series [1] is -12.5 kcal/mol. In series [2], the Tm was determined as 48.6 °C.
GTGAGTGGAAACACTCAC (((((((....))))))): in series [1], the folding enthalpy was -44 kcal/mol. In addition, in series [2], the Tm is 66.2 °C.
The matching figures for GTGATAACGAAAGTTCAC (((..(((....)))))): -15.1 kcal/mol and 37.5 °C.
Regarding GTGATAGCGAAAGCTCAC (((..(((....)))))), in series [1], the folding enthalpy is -18.9 kcal/mol. Also, the Tm in series [2] was 44.9 °C.
The corresponding values for GTGATAGGAAACTGTCAC ((((.((....)).)))) are -36.5 kcal/mol and 45.7 °C.
The matching figures for GTGATCCCGAAAGGGCAC (((..(((....)))))): -14.4 kcal/mol and 39.9 °C.
The corresponding values for GTGATCCGAAAGGACAC (((.(((....)))))) are -22.5 kcal/mol and 50.7 °C.
For GTGATCGAAAGATAACAC ((((((....)))..))), the folding enthalpy in series [1] is -23.6 kcal/mol. Also, the Tm in series [2] is 34.5 °C.
The matching figures for GTGATCGAAAGATCACAC ((((((....)))..))): -14.1 kcal/mol and 67.3 °C.
The matching figures for GTGATCGAAAGATCGCAC ((((((....)))..))): -18.1 kcal/mol and 51.8 °C.
Regarding GTGATCGAAAGATGCAC ((((((....))).))), the folding enthalpy in series [1] was -19.6 kcal/mol. The Tm in series [2] was found to be 38.7 °C.
The matching figures for GTGATGCCGAAAGGCCAC (((..(((....)))))): -13.5 kcal/mol and 41.6 °C.
